Test results as given in ChEMBL document CHEMBL1131529, “Novel tetranuclear orthometalated complexes of Pd(II) and Pt(II) derived from p-isopropylbenzaldehyde thiosemicarbazone with cytotoxic activity in cis-DDP resistant tumor cell lines. Interaction of these complexes with DNA” (J Med Chem, 1998).
Several values for one entry are separate records, joined by “and”; a condition that tells them apart may be missing. Equal values may be shown once.

What was measured:
GLIOMA#112 = assay: Inhibitory activity against GLIOMA#112 cell line; type: functional, cell-based, Homo sapiens
Summary of the method: (§1)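 Cells were seeded at 10^4/well and treated 24 h with compounds at 0–100 µM final (solvent ≤10%). Survival was measured by MTT reduction (1 mg/mL, 5 h) read at 520 nm. IC50 came from survival–concentration curves, in quadruplicate.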

PAM = assay: Inhibitory activity against PAM cell line; type: functional, cell-based, Mus musculus
Summary of the method: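 Murine keratinocytes, normal Pam and H-ras-transformed Pam-Ras, were grown in DMEM with 10% FCS and 2 mM glutamine. They were seeded at 10^4 cells/well, preincubated 3–4 h, then given compounds at 0–100 µM final for 24 h. MTT was added to 1 mg/mL for 5 h at 37 °C and absorbance read at 520 nm. IC50 came from % survival vs concentration plots, in quadruplicate.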

GLIOMA#108 = assay: Inhibitory activity against GLIOMA#108 cell line; type: functional, cell-based, Homo sapiens; summary of the method: as §1
NIH3T3 = assay: Inhibitory activity against 3T3 cell line; type: functional, cell-based, Mus musculus
Summary of the method: (§2)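 HeLa cervical carcinoma cells were grown in DMEM with 10% FCS, and NIH 3T3 cells in DMEM with 10% newborn calf serum. Both were seeded at 10^4 cells/well and exposed 24 h to compounds at 0–100 µM final (ethanol or DMSO ≤10%). MTT was added to 1 mg/mL for 5 h at 37 °C and A520 read. IC50 came from survival curves, in quadruplicate.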

Jurkat = assay: Inhibitory activity against JURKAT cell line; type: functional, cell-based, Homo sapiens
Summary of the method: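 Compounds were added at 0–100 µM final (ethanol or DMSO vehicle, ≤10%) for 24 h. MTT was added to 1 mg/mL for 5 h at 37 °C and absorbance read at 520 nm. IC50 came from % survival vs concentration curves, in quadruplicate.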

HeLa = assay: Inhibitory activity against HeLa cell line; type: functional, cell-based, Homo sapiens; summary of the method: as §2
PAM-RAS (Mus musculus) = assay: Inhibitory activity against PAM-RAS cell line

| IC50 (GLIOMA#112; glioma#112) | IC50 (PAM; pam) [µM] | IC50 (GLIOMA#108; glioma#108) | IC50 (Jurkat) | IC50 (HeLa) [µM] | IC50 (PAM-RAS (Mus musculus); pam-ras) | IC50 (GLIOMA#112; Homo sapiens, GLIOMA#112) [µM] | IC50 (PAM; Mus musculus, PAM) [µM] | IC50 (GLIOMA#108; Homo sapiens, GLIOMA#108) [µM] | IC50 (PAM-RAS (Mus musculus); Mus musculus, PAM-RAS) [µM] | Molecule | IC50 (NIH3T3) [µM] |
| --- | --- | --- | --- | --- | --- | --- | --- | --- | --- | --- | --- |
| 27 µM | 30 | 54 µM | 7 µM | 20 | 9 µM |  |  |  |  | Tetrameric orthoplatinated p-isopropylbenzaldehyde thiosemicarbazone | 21 |
|  |  |  |  |  |  | 62 | 180 | 76 | 136 | COc1cc([C@@H]2c3cc4c(cc3[C@@H](O[C@@H]3O[C@@H]5CO[C@@H](C)O[C@H]5[C@H](O)[C@H]3O)[C@H]3COC(=O)[C@H]23)OCO4)cc(OC)c1O [ETOPOSIDE] |  |
| 50 µM and 35 µM |  | 40 µM and 62 µM | 6 µM and 7 µM |  | 37 µM and 5 µM |  |  |  |  | Tetrameric orthopalladated p-isopropylbenzaldehyde thiosemicarbazone |  |
|  |  |  |  |  |  |  | 150 |  | 156 | COc1cccc2c1C(=O)c1c(O)c3c(c(O)c1C2=O)C[C@@](O)(C(=O)CO)C[C@@H]3O[C@H]1C[C@H](N)[C@H](O)[C@H](C)O1 [DOXORUBICIN] |  |
| 120 µM | 164 | 86 µM | 22 µM | 7 | 165 µM |  |  |  |  | CISPLATIN | 35 |
